Source: PubChem BioAssay
MrgX1 PAM – positive allosteric modulators of MrgX1, primary screen, HEK293 cells, Fluo-4 calcium flux. Mas-related G-protein coupled receptor member X1 (Homo sapiens), Q96LB2. B-score at 10 µM. actives 0.63% (n = 310,000). AID 588675, 2011. FDSS; active compounds read high;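 active = plate-corrected calcium response at least 3 library SD above typical, normal starting fluorescence, not activating the receptor alone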;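 also: compound read alongside a low EC10 to EC30 dose of BAM8-22 agonist; peak minus trough fluorescence over baseline measured at the second addition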
MrgX1 agonist – agonists of human MrgX1 receptor, primary screen, HEK293 cells, Fluo-4 calcium flux. Fluo-4 calcium fluorescence, agonist mode; active compounds read high. actives 0.44% (n = 310,000). B-score at 10 µM. AID 588627, 2011. Mas-related G-protein coupled receptor member X1 (Homo sapiens), Q96LB2;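 active = calcium response B-score plate-corrected fluorescence ratio at least 3 library SD, with starting fluorescence B-score inside 5 SD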
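Test system: HEK293 cells stably expressing human MrgX1 receptor; amount: 15,000 cells per well; doses: compound delivered in addition one of three; times: overnight plating before 1 h dye loading; detection: Fluo-4 NW calcium-flux fluorescence, kinetic read; read-out basis: B-scored fluorescence response ratio; controls: positive and negative controls per plate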
RGS4 block – RGS4 inhibitors, primary screen, cell-based, HEK293 M3R inducible RGS4, calcium flux | actives 0.45% (n = 310,000) | Regulator of G-protein signaling 4 (Homo sapiens), P49798 | Fluo-4 calcium flux; active compounds read high; triggered by carbachol at its EC20 | AID 463165, 2010 | B-score at 10 µM;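 active = B-score, a plate-corrected calcium signal, over three deviations above library mean, with baseline fluorescence within five deviations of library mean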;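 also: RGS4 expression induced by doxycycline in cells with stable M3 receptor; B-score is computed from the integrated fluorescence ratio over baseline after carbachol; higher B-score means a larger calcium signal and so more RGS4 inhibition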
Target sequence (P49798 whole entry, looked up): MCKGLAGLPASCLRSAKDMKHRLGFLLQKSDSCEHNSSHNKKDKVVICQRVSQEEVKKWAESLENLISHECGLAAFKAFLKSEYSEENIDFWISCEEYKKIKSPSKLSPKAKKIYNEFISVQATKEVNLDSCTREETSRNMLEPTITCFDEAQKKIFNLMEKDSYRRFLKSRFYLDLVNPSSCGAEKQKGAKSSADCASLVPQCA
MrgX1 antag – antagonists of human MrgX1 receptor, primary screen, HEK293 cells, Fluo-4 calcium flux; Mas-related G-protein coupled receptor member X1 (Homo sapiens), Q96LB2; BAM8-22 antagonism; active compounds read low; AID 588676, 2011; B-score at 10 µM; actives 1.3% (n = 310,000);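 active = calcium-response B-score plate-corrected more than 3 library SD below zero, starting fluorescence within 5 deviations, no agonist response on first addition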;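 also: peak minus trough fluorescence over baseline after final BAM8-22 challenge near maximal dose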
RGS4 act – RGS4 potentiators or activators, primary screen, cell-based, HEK293 M3R inducible RGS4, calcium flux; B-score at 10 µM; carbachol calcium flux Fluo4; active compounds read low; AID 463111, 2010; actives 0.92% (n = 310,000);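 active = B-score of the integrated calcium signal more than 4 SD below the library mean, with starting fluorescence not abnormally high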;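 also: negative B-score means reduced calcium response which marks RGS4 activation or potentiation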
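test system = M3R-expressing HEK293 line, RGS4 induced by doxycycline | probe or stimulus = carbachol at ECmax as muscarinic agonist stimulus | timing = dye loading 30 min 37 °C, buffer rest 30 min RT | signal = calcium dye Fluo4 fluorescence | evaluation = B score from integrated fluorescence ratio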
Starred values were filed as active, the others as inactive; i = inactive; . = not tested or not shown. Compounds with a hit are over-represented: about 3.5% of the library has one in this group of screens.

SMILES | MrgX1 PAM | MrgX1 agonist | RGS4 block | MrgX1 antag | RGS4 act
c1ccc(-c2ccc(Oc3cc(N4CCOCC4)nc(-c4ccccc4)n3)cc2)cc1 | i | i | i | i | i
Cc1cc2n(n1)C(c1ccccc1)CC(c1ccc(Br)cc1)=N2 (centres undefined) | 15* | i | . | i | .
CC(C)(C)c1cc(O)c(C(C)(C)C)cc1O | i | 41* | i | i | -8.5*
COc1ccc(Cc2nc3ccc(C(=O)NCCn4ccnc4C)cc3o2)cc1OC | i | i | i | i | i
CCCC1=Nc2cc(C(=O)N3CCN(c4ccccn4)CC3)ccc2Sc2ccc(C)cc21 | i | i | i | i | -7.5*
CCc1ccc(C2C(C#N)=C(N)C(C#N)(C#N)C3=CCC(C(C)(C)C)CC32)cc1 (centres undefined) | i | i | i | -5.8* | i
CN1CCN(C2=Cc3ccccc3Sc3cc(F)c(F)cc32)CC1 | i | i | i | i | i
Cc1ccc(C2C3=C(CC(C)(C)CC3=O)NC3=C2C(=O)c2ccccc23)cc1 (centres undefined) | i | i | i | i | i
CCc1ccc2nc(N(CCCN(C)C)C(=O)c3ccc(C(=O)c4ccccc4)cc3)sc2c1 | i | i | i | i | -8.1*
Cc1ccc2c(C(=O)CCl)c(C)[nH]c2c1 | 8.2* | i | i | i | i
CC(=O)Nc1ccccc1NC(=O)c1ccccc1-c1ccccc1 | i | i | i | i | i
CCCC1=NN2C(=N)/C(=C\c3ccc(SCc4ccco4)o3)C(=O)N=C2S1 | i | 31* | i | i | i
Oc1ccccc1C1CC(c2cccs2)=NC(c2ccc(Cl)cc2)N1 (centres undefined) | 7.4* | i | i | i | i
CCOc1cc(/C=C2\C(=N)N3N=C(C)SC3=NC2=O)ccc1OCCOc1cccc(OC)c1 | i | i | i | i | i
Cn1cc(S(=O)(=O)CC(=O)Nc2ccc3c(c2)OCCO3)c2ccccc21 | i | i | i | i | i
COc1cc(/C=c2\s/c(=C(/C#N)C(=O)N3CCCC3)n(-c3ccccc3)c2=O)ccc1O | 14* | i | i | i | i
O=C(OCc1nnc(-c2ccccc2)o1)c1cn(-c2ccccc2)nc1-c1ccccc1 | i | i | i | i | i
Cc1ccc(CNc2nc3ccccc3n2C)cc1 | i | i | i | i | i
COc1cccc(C(=O)Nc2ccccc2F)c1 | i | i | i | i | i
Cc1cccc(C(=O)N2CCC(=O)N(C(COCc3ccc(Cl)cc3)Cc3ccccc3)CC2)c1 (centres undefined) | i | i | i | i | i
O=C(/C=C\Nc1cccc(F)c1)c1ccc2c(c1)OCO2 | i | i | i | -4.7* | i
C=CCNc1ncnc2c1[nH]c1ccccc12 | i | i | i | i | i
COc1ccc(NC(=O)C(=O)NNC(=O)C(C)Oc2ccc(Cl)cc2Cl)cc1 (centres undefined) | i | i | i | -6.2* | i
Cc1ccccc1-c1nc2sc3c(c2c(=O)o1)CCC3 | i | i | i | i | i
O=C(c1ccc(N2CCN(C(=O)c3ccccc3Br)CC2)cc1)c1cccc(F)c1 | i | i | i | i | i
CCCc1cc(=O)oc2cc(C)cc(O)c12 | i | 35* | i | i | i
CCS(=O)c1scc(-c2ccc(Cl)cc2)c1C#N (centres undefined) | i | i | i | i | i
Cc1c(N=Cc2c(O)n(C)c(=O)c3ccccc23)c(=O)n(-c2ccccc2)n1C | i | i | i | i | -7.2*
Cc1cc(C)cc(N=Cc2[nH]c3ccc(Br)c(Cl)c3c2O)c1 | i | 39* | i | i | i
